Results on 20 molecules are retold here after paper PMC8359148 (ACS Omega, 2021).

Assay [1] deals with wild-type P. falciparum 3D7 cells. The assay can be described thus: dose–response assay against 3D7 cells. It counts as cell-based. Conditions: Plasmodium falciparum, 3D7, read-out: EC50 3D7. Put shortly: (§1)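 Dose–response EC50 values, each from three or more independent experiments. Dd2 and 3D7 runs use chloroquine as comparator. The selectivity index is calculated as HepG2 EC50 divided by Dd2 EC50.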

For assay [2], the system named is chloroquine-resistant P. falciparum Dd2 parasites. The assay is described as follows: SYBR Green I dose–response assay against Dd2 parasites. It counts as cell-based. The conditions noted are these: Plasmodium falciparum, DD2, read-out: EC50 Dd2, chloroquine-resistant P. falciparum Dd2, three or more independent experiments. Put shortly:
as §1

Assay [3] has as its system HepG2 (liver hepatocellular carcinoma) cells. The assay is described as follows: HepG2. The conditions noted are these: for selectivity index (SI): HepG2 EC50/EC50 Dd2 cells; for EC50: Homo sapiens, HepG2, read-out: EC50 HepG2. The format is cell-based, human. Put shortly: as §1
The subject of assay [4] is P. falciparum Dd2 cultures. The assay can be described thus: kinetic kill experiments. The format is cell-based, Plasmodium falciparum. The conditions noted are these: Plasmodium falciparum, DD2, read-out: 5 × EC50. The gist of the method: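 Asynchronous Dd2 cultures are exposed to test compound for 6, 12, 24 or 48 h at 0.15% DMSO, then washed three times in RPMI and resuspended in culture medium. Parasite growth is monitored daily for 96 h. DHA (50 nM) and atovaquone (6.6 nM) serve as controls.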

Usually EC50 stands for the concentration at which the effect is half-maximal. With `CCN(CC)CCCC(C)Nc1ccnc2cc(Cl)ccc12` (centres unmarked) [Chloroquine, reference compound], the EC50 was found to be 17 nM in assay [1] and 190 nM in assay [2].

For `CC[C@]12CCCN3CCc4c(n(c5ccccc45)[C@@](O)(C(=O)OC)C1)[C@@H]32` [Compound 1, Vincamine, reference compound], the EC50 in assay [1] and in assay [2] was > 50000 nM throughout.

On to `CC[C@@]12C=C(C(=O)OC)n3c(c(c4ccccc43)CCNCCC1)[C@@H]2c1ccc(O)cc1` [Compound 18, Methyl (11S,19S)-11-ethyl-19-(4-hydroxyphenyl)-8,15-diazatetracyclo[9.6.2.0^2,7.0^8,18]nonadeca-1(18),2(7),3,5,9-pentaene-9-carboxylate], for which the EC50 in assay [2] turned out to be 10800 ± 2930 nM.

For the molecule `CC[C@@]12C=C(C(=O)OC)n3c(c(c4ccccc43)CCN(/C=C/C(=O)OC)CCC1)[C@@H]2c1ccc(OC(C)=O)cc1` [Compound 19, Methyl (11S,19S)-19-[4-(acetyloxy)phenyl]-11-ethyl-15-[(1E)-3-methoxy-3-oxoprop-1-en-1-yl]-8,15-diazatetracyclo[9.6.2.0^2,7.0^8,18]nonadeca-1(18),2(7),3,5,9-pentaene-9-carboxylate], the EC50 in assay [2] is 6110 ± 1560 nM.

Consider `CC[C@@]12C=C(C(=O)OC)n3c(c(c4ccccc43)CCN(C(C)=O)CCC1)[C@@H]2c1ccc(O)cc1` [Compound 20, methyl (11S,19S)-15-acetyl-11-ethyl-19-(4-hydroxyphenyl)-8,15-diazatetracyclo[9.6.2.0^2,7.0^8,18]nonadeca-1(18),2(7),3,5,9-pentaene-9-carboxylate], for which the EC50 in assay [1] is 12000 ± 3400 nM; in assay [2], > 20000 nM.

Consider `CC[C@@]12C=C(C(=O)OC)n3c(c(c4ccccc43)CCN(C(=O)c3ccc(OC)nc3)CCC1)[C@@H]2c1ccc(O)cc1` [Compound 21, methyl (11S,19S)-11-ethyl-19-(4-hydroxyphenyl)-15-(6-methoxypyridine-3-carbonyl)-8,15-diazatetracyclo[9.6.2.0^2,7.0^8,18]nonadeca-1(18),2(7),3,5,9-pentaene-9-carboxylate], for which the EC50 was 1330 ± 180 nM in assay [1] and 630 ± 120 nM in assay [2].

In the case of `CC[C@@]12C=C(C(=O)OC)n3c(c(c4ccccc43)CCN(C(=O)COCCOCCOC)CCC1)[C@@H]2c1ccc(O)cc1` [Compound 22, methyl (11S,19S)-11-ethyl-19-(4-hydroxyphenyl)-15-{2-[2-(2-methoxyethoxy)ethoxy]acetyl}-8,15-diazatetracyclo[9.6.2.0^2,7.0^8,18]nonadeca-1(18),2(7),3,5,9-pentaene-9-carboxylate], the EC50 in assay [2] stood at 4100 ± 550 nM.

Turning to `CC[C@@]12C=C(C(=O)OC)n3c(c(c4ccccc43)CCN(C(=O)C3CCCCC3)CCC1)[C@@H]2c1ccc(O)cc1` [Compound 23, methyl (11S,19S)-15-cyclohexanecarbonyl-11-ethyl-19-(4-hydroxyphenyl)-8,15-diazatetracyclo[9.6.2.0^2,7.0^8,18]nonadeca-1(18),2(7),3,5,9-pentaene-9-carboxylate], the EC50 in assay [2] was 2530 ± 340 nM.

`CC[C@@]12C=C(C(=O)OC)n3c(c(c4ccccc43)CCN(C(=O)c3ccc(C(F)(F)F)cc3)CCC1)[C@@H]2c1ccc(O)cc1` [Compound 24, methyl (11S,19S)-11-ethyl-19-(4-hydroxyphenyl)-15-[4-(trifluoromethyl)benzoyl]-8,15-diazatetracyclo[9.6.2.0^2,7.0^8,18]nonadeca-1(18),2(7),3,5,9-pentaene-9-carboxylate]: in assay [2], the concentration for a half-maximal effect (EC50) amounted to 1540 ± 4 nM.

On to `CC[C@@]12C=C(C(=O)OC)n3c(c(c4ccccc43)CCN(C(=O)c3cccnc3)CCC1)[C@@H]2c1ccc(O)cc1` [Compound 25, methyl (11S,19S)-11-ethyl-19-(4-hydroxyphenyl)-15-(pyridine-3-carbonyl)-8,15-diazatetracyclo[9.6.2.0^2,7.0^8,18]nonadeca-1(18),2(7),3,5,9-pentaene-9-carboxylate], for which the EC50 was 2250 ± 400 nM in assay [1], 550 ± 70 nM in assay [2] and > 25000 nM in assay [3]. Besides, the “selectivity index (SI)” value in assay [3] is recorded as >45.

As for `CC[C@@]12C=C(C(=O)OC)n3c(c(c4ccccc43)CCN(C(=O)c3ccco3)CCC1)[C@@H]2c1ccc(O)cc1` [Compound 26, methyl (11S,19S)-11-ethyl-15-(furan-2-carbonyl)-19-(4-hydroxyphenyl)-8,15-diazatetracyclo[9.6.2.0^2,7.0^8,18]nonadeca-1(18),2(7),3,5,9-pentaene-9-carboxylate], the results for the EC50 in assay [1], in assay [2] and in assay [3] were 1800 ± 360 nM, 2480 ± 330 nM and > 25000 nM, respectively. Also, the “selectivity index (SI)” value in assay [3] is >10.

As for `CC[C@@]12C=C(C(=O)OC)n3c(c(c4ccccc43)CCN(C(=O)c3cncnc3)CCC1)[C@@H]2c1ccc(O)cc1` [Compound 27, methyl (11S,19S)-11-ethyl-19-(4-hydroxyphenyl)-15-(pyrimidine-5-carbonyl)-8,15-diazatetracyclo[9.6.2.0^2,7.0^8,18]nonadeca-1(18),2(7),3,5,9-pentaene-9-carboxylate], the EC50 is 1990 ± 300 nM in assay [1], 730 ± 110 nM in assay [2] and > 25000 nM in assay [3]. In assay [3], the “selectivity index (SI)” value is >34.

Take `CC[C@@]12C=C(C(=O)OC)n3c(c(c4ccccc43)CCN(C(=O)c3ccno3)CCC1)[C@@H]2c1ccc(O)cc1` [Compound 28, methyl (11S,19S)-11-ethyl-19-(4-hydroxyphenyl)-15-(1,2-oxazole-5-carbonyl)-8,15-diazatetracyclo[9.6.2.0^2,7.0^8,18]nonadeca-1(18),2(7),3,5,9-pentaene-9-carboxylate]: the EC50 in assay [1] was 970 ± 30 nM; in assay [2], 2140 ± 360 nM; in assay [3], > 25000 nM. In assay [3], the “selectivity index (SI)” value is >11.

On to `CC[C@@]12C=C(C(=O)OC)n3c(c(c4ccccc43)CCN(C(=O)c3ccc[nH]3)CCC1)[C@@H]2c1ccc(O)cc1` [Compound 29, methyl (11S,19S)-11-ethyl-19-(4-hydroxyphenyl)-15-(1H-pyrrole-2-carbonyl)-8,15-diazatetracyclo[9.6.2.0^2,7.0^8,18]nonadeca-1(18),2(7),3,5,9-pentaene-9-carboxylate], for which the EC50 was 3180 ± 70 nM in assay [1] and 2980 ± 400 nM in assay [2].

With `CC[C@@]12C=C(C(=O)OC)n3c(c(c4ccccc43)CCN(C(=O)c3ccncc3)CCC1)[C@@H]2c1ccc(O)cc1` [Compound 31, methyl (11S,19S)-11-ethyl-19-(4-hydroxyphenyl)-15-(pyridine-4-carbonyl)-8,15-diazatetracyclo[9.6.2.0^2,7.0^8,18]nonadeca-1(18),2(7),3,5,9-pentaene-9-carboxylate], the EC50 in assay [2] is 5900 ± 260 nM.

`CC[C@@]12C=C(C(=O)OC)n3c(c(c4ccccc43)CCN(C(=O)c3cncc(Cl)c3)CCC1)[C@@H]2c1ccc(O)cc1` [Compound 32, methyl (11S,19S)-15-(5-chloropyridine-3-carbonyl)-11-ethyl-19-(4-hydroxyphenyl)-8,15-diazatetracyclo[9.6.2.0^2,7.0^8,18]nonadeca-1(18),2(7),3,5,9-pentaene-9-carboxylate]: the EC50 in assay [1] was 2220 ± 340 nM; in assay [2], 490 ± 100 nM; in assay [3], > 25000 nM. Besides, the “selectivity index (SI)” value in assay [3] is reported as >51.

On to `CC[C@@]12C=C(C(=O)OC)n3c(c(c4ccccc43)CCN(C(=O)c3cncc(Br)c3)CCC1)[C@@H]2c1ccc(O)cc1` [Compound 33, methyl (11S,19S)-15-(5-bromopyridine-3-carbonyl)-11-ethyl-19-(4-hydroxyphenyl)-8,15-diazatetracyclo[9.6.2.0^2,7.0^8,18]nonadeca-1(18),2(7),3,5,9-pentaene-9-carboxylate], for which the figures for the EC50 in assay [1], in assay [2] and in assay [3] were 1700 ± 320 nM, 650 ± 9 nM and > 25000 nM, respectively. Moreover, the “selectivity index (SI)” value in assay [3] is listed as >38.

For the molecule `CC[C@@]12C=C(C(=O)OC)n3c(c(c4ccccc43)CCN(C(=O)c3ccccc3)CCC1)[C@@H]2c1ccc(O)cc1` [Compound 34, methyl (11S,19S)-15-benzoyl-11-ethyl-19-(4-hydroxyphenyl)-8,15-diazatetracyclo[9.6.2.0^2,7.0^8,18]nonadeca-1(18),2(7),3,5,9-pentaene-9-carboxylate], the EC50 in assay [1] came out at 6600 ± 1060 nM; in assay [2], 2950 ± 1140 nM.

Regarding `C[C@H]1[C@@H](O)O[C@@H]2O[C@@]3(C)CC[C@H]4[C@H](C)CC[C@@H]1[C@@]24OO3` [Dihydroartemisinin (DHA), Dihydroartemisinin, reference compound], the EC50 in assay [4] stood at 50 nM.

In the case of `O=C1C(O)=C([C@H]2CC[C@H](c3ccc(Cl)cc3)CC2)C(=O)c2ccccc21` [atovaquone, reference compound], the EC50 in assay [4] is 6.6 nM.
